Columns and labels:
[1] = molecular target: T1, Adenosine receptor A1 (Homo sapiens) (UniProt P30542); assay: Displacement of [3H]N6-R-phenylisopropyladenosine from human adenosine A1 receptor stably expressed in CHO cell membrane at 10 uM by radioligand binding assay; type: cell membranes
T1 sequence (whole entry): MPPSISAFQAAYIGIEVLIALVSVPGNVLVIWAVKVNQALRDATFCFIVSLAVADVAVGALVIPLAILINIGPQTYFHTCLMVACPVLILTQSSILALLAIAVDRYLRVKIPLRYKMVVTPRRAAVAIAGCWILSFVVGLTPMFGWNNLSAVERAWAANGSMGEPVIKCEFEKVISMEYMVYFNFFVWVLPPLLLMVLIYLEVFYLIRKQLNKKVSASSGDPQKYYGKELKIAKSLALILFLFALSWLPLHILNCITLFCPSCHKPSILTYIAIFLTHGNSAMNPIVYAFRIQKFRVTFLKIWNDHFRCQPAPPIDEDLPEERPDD

Adenosine receptor A3 [2] = molecular target: T2, Adenosine receptor A3 (Homo sapiens, UniProt P0DMS8); assay: Displacement of [125I]N6-(4-amino-3-iodobenzyl)adenosine-5'-N-methyl-uronamide from human adenosine A3 receptor stably expressed in CHO cell membrane by radioligand binding assay; type: cell membranes
T2 sequence (P0DMS8 whole entry): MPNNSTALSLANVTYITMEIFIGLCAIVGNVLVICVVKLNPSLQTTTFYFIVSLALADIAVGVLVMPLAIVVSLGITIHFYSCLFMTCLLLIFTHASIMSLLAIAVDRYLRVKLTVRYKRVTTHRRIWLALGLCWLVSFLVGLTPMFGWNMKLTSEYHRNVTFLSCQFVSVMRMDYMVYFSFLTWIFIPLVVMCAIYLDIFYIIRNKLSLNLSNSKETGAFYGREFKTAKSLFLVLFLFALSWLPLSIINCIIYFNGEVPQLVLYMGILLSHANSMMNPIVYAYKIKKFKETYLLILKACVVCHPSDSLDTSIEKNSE

[3] = molecular target: Translocator protein (Rattus norvegicus) (UniProt P16257); assay: Displacement of [3H]flunitrazepam from rat brain benzodiazepine receptor TSPO incubated for […] by liquid scintillation counting method
Sequence of Translocator protein (Rattus norvegicus) (P16257 whole entry, looked up): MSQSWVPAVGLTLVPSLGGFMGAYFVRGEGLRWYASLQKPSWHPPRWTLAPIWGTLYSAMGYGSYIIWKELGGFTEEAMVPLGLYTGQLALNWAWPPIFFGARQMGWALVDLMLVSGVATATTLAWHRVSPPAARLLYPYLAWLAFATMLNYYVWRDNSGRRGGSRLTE

Adenosine receptor A2a [4] = molecular target: T3, Adenosine receptor A2a (Homo sapiens, UniProt P29274); assay: Displacement of [3H]2-[p(2-carboxyethyl)phenyl-ethylamino]-5'-N-ethylcarboxamido-adenosine from human adenosine A2A receptor stably expressed in HEK293 cell membrane at 10 uM by radioligand binding assay; type: cell membranes
T3 sequence (P29274 whole entry): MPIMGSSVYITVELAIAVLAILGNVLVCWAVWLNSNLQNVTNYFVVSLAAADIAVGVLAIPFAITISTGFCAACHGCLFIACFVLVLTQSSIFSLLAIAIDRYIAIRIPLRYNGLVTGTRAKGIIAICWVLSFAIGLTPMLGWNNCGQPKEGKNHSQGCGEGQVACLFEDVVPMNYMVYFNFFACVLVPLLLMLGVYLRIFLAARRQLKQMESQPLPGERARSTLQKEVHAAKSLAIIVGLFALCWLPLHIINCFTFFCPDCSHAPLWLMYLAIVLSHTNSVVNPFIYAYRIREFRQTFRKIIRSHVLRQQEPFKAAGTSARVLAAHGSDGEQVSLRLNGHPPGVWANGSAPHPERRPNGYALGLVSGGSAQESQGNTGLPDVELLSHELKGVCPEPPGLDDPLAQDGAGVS

Mus musculus [5] = assay: Antineuropathic pain activity in mouse chronic constriction injury model of neuropathic pain assessed as reversal of reduction in paw withdrawal threshold of ipsilateral hind paw at 3 umol/kg, po dosed on day 7 after sciatic nerve ligation and measured at 1 hrs; type: functional
How it was run: (§1)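 Paw withdrawal threshold (g) measured at 1 h or 3 h after treatment, at day 7 (D7/BL) and at D0. % effect = [PWT at post-treatment time − PWT at D7/BL] / [PWT at D0 − PWT at D7/BL] × 100. Significance set at P<0.05. Procedures otherwise follow earlier work under IASP/NIH animal welfare guidelines.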

Mus musculus [6] = assay: Induction of mechano-allodynia in mouse chronic constriction injury model of neuropathic pain assessed as paw withdrawal threshold on contralateral side at 3 umol/kg, po; type: organism-based; settings: in vivo
PC-12 = assay: Displacement of [3H]DTG from rat sigma 2 receptor in PC12 cells incubated for 2 hrs by liquid scintillation counting method; type: cell-based; settings: dose or concentration not given here
Mus musculus [7] = assay: Antineuropathic pain activity in mouse chronic constriction injury model of neuropathic pain assessed as reversal of reduction in paw withdrawal threshold of ipsilateral hind paw at 3 umol/kg, po dosed on day 7 after sciatic nerve ligation and measured at 3 hrs; type: functional; set-up: scale not given: the % may be the effect or the level left; how it was run: as §1
Adenosine receptor A3 [8] = molecular target: T4, Adenosine receptor A3 (Mus musculus, UniProt Q61618); assay: Displacement of [125I]N6-(4-amino-3-iodobenzyl)adenosine-5'-N-methyl-uronamide from mouse adenosine A3 receptor stably expressed in CHO cell membrane by radioligand binding assay; type: cell membranes
T4 sequence (Q61618 whole entry): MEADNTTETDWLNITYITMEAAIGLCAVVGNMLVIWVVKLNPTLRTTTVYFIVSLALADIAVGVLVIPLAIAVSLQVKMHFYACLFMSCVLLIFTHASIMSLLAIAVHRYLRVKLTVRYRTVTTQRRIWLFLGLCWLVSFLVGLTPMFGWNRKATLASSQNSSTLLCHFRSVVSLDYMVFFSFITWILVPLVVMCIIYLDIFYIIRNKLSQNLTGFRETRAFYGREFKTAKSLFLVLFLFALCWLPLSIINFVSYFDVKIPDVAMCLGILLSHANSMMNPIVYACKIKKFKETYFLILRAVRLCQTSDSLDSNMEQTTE

Adenosine receptor A2a [9] = molecular target: T3, Adenosine receptor A2a; assay: Displacement of [3H]2-[p(2-carboxyethyl)phenyl-ethylamino]-5'-N-ethylcarboxamido-adenosine from human adenosine A2A receptor stably expressed in HEK293 cell membrane by radioligand binding assay; type: cell membranes
[10] = molecular target: Histamine H2 receptor (Homo sapiens) (UniProt P25021); assay: Displacement of [3H]tiotidine from H2 histamine receptor (unknown origin) expressed in cells at 10 uM incubated for […] by scintillation counting method; type: cell-based
Sequence of Histamine H2 receptor (Homo sapiens) (P25021 whole entry): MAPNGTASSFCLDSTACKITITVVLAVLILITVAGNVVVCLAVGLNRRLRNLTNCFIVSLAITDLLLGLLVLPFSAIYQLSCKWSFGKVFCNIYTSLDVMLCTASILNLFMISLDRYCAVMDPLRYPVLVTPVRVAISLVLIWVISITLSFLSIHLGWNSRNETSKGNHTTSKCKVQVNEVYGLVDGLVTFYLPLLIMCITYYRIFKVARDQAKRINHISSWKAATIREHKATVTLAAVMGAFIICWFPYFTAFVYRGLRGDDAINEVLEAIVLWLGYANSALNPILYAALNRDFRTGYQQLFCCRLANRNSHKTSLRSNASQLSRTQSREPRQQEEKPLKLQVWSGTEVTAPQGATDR

Homo sapiens = organism: Homo sapiens; assay: Selectivity ratio for human A3 adenosine receptor to human A2A adenosine receptor
Mus musculus [11] = assay: Antineuropathic pain activity in mouse chronic constriction injury model of neuropathic pain assessed as reversal of reduction in paw withdrawal threshold of ipsilateral hind paw at 1 umol/kg, po dosed on day 7 after sciatic nerve ligation and measured at 1 and 3 hrs; type: functional; how it was run: as §1

Row | Compound | inhibition [1] [%] | Ki (Adenosine receptor A3 [2]) [nM] | inhibition (Adenosine receptor A2a [4]) [%] | Emax at 3 µmol/kg (Mus musculus [5]) [%] | Activity (Mus musculus [6]) | Activity (Mus musculus [7]) [%] | further results
1 | CNC(=O)[C@@]12C[C@@H]1[C@@H](n1cnc3c(NC)nc(-n4cc(-c5ccc(Cl)s5)nn4)nc31)[C@H](O)[C@@H]2O | 27 | 0.73 | 34 | 66.8 | Non-toxic | 8.4 | inhibition [3]: 54%; inhibition (PC-12): 62%
2 | CNC(=O)[C@@]12C[C@@H]1[C@@H](n1cnc3c(NCCc4ccccc4)nc(-n4cc(-c5ccc(Cl)s5)nn4)nc31)[C@H](O)[C@@H]2O | 58 | 6.66 |  | 94.1 | Non-toxic | 82.9 | 
3 | CNC(=O)[C@@]12C[C@@H]1[C@@H](n1cnc3c(NCCc4ccccc4)nc(I)nc31)[C@H](O)[C@@H]2O | 68 | 0.91 | 42 |  |  |  | 
4 | CNC(=O)[C@@]12C[C@@H]1[C@@H](n1cnc3c(NC)nc(-n4cc(-c5ncccn5)nn4)nc31)[C@H](O)[C@@H]2O | 14 | 3.48 | 27 | 92.7 | Non-toxic | 36.2 | Ki (Adenosine receptor A3 [8]): 334 nM
5 | CNC(=O)[C@@]12C[C@@H]1[C@@H](n1cnc3c(NCc4cccc(Cl)c4)nc(N=[N+]=[N-])nc31)[C@H](O)[C@@H]2O |  | 1.08 |  |  |  |  | Ki (Adenosine receptor A2a [9]): 2770 nM
6 | CCNc1nc(-n2cc(-c3ccc(Cl)s3)nn2)nc2c1ncn2[C@H]1[C@H](O)[C@H](O)[C@]2(C(=O)NC)C[C@H]12 |  | 1.22 | 32 | 84.9 | Non-toxic | 17.9 | 
7 | CNC(=O)[C@@]12C[C@@H]1[C@@H](n1cnc3c(NCCc4ccccc4)nc(N=[N+]=[N-])nc31)[C@H](O)[C@@H]2O | 93 | 0.85 |  |  |  |  | Ki (Adenosine receptor A2a [9]): 1110 nM
8 | CNC(=O)[C@@]12C[C@@H]1[C@@H](n1cnc3c(NC)nc(-n4cc(-c5cc6ccccc6o5)nn4)nc31)[C@H](O)[C@@H]2O | 12 | 1.25 | 40 | 74 | Non-toxic | 22.3 | 
9 | CNC(=O)[C@@]12C[C@@H]1[C@@H](n1cnc3c(NC)nc(-n4cc(-c5cnccn5)nn4)nc31)[C@H](O)[C@@H]2O | 25 | 2.21 | 8 | 76.6 | Non-toxic | 26.6 | 
10 | CNC(=O)[C@@]12C[C@@H]1[C@@H](n1cnc3c(NC4CCC4)nc(I)nc31)[C@H](O)[C@@H]2O |  | 1.53 |  |  |  |  | Ki (Adenosine receptor A2a [9]): > 10000 nM
11 | CNC(=O)[C@@]12C[C@@H]1[C@@H](n1cnc3c(NC)nc(-n4cc(-c5ccco5)nn4)nc31)[C@H](O)[C@@H]2O |  | 0.96 | 51 | 65.3 | Non-toxic | 21.1 | inhibition (PC-12): 50%; inhibition [10]: 50%
12 | CNC(=O)[C@@]12C[C@@H]1[C@@H](n1cnc3c(NC)nc(-n4cc(-c5ccc(Br)s5)nn4)nc31)[C@H](O)[C@@H]2O |  | 0.58 | 7 | 69.1 | Non-toxic | 13.5 | 
13 | CNC(=O)[C@@]12C[C@@H]1[C@@H](n1cnc3c(NC)nc(-n4cc(-c5cnn(C)c5)nn4)nc31)[C@H](O)[C@@H]2O | 2 | 2.16 | 1 | 82.5 | Non-toxic | 19.1 | 
14 | CNC(=O)[C@@]12CC1[C@@H](n1cnc3c(NC)nc(C#Cc4ccccc4)nc31)[C@H](O)[C@@H]2O (single isomer, unassigned) |  |  |  |  |  |  | Selectivity ratio (Homo sapiens): > 3000
15 | CNC(=O)[C@@]12C[C@@H]1[C@@H](n1cnc3c(NC4CCC4)nc(-n4cc(-c5ccc(Cl)s5)nn4)nc31)[C@H](O)[C@@H]2O |  | 7.05 |  | 90.7 | Non-toxic | 85.2 | 
16 | CNC(=O)[C@@]12C[C@@H]1[C@@H](n1cnc3c(NC)nc(N=[N+]=[N-])nc31)[C@H](O)[C@@H]2O |  | 0.54 | 1 |  |  |  | 
17 | CCNc1nc(I)nc2c1ncn2[C@H]1[C@H](O)[C@H](O)[C@]2(C(=O)NC)C[C@H]12 |  | 1.22 | 11 |  |  |  | 
18 | CNC(=O)[C@@]12C[C@@H]1[C@@H](n1cnc3c(NC4CCC4)nc(N=[N+]=[N-])nc31)[C@H](O)[C@@H]2O |  | 0.85 | 46 |  |  |  | 
19 | CCNc1nc(N=[N+]=[N-])nc2c1ncn2[C@H]1[C@H](O)[C@H](O)[C@]2(C(=O)NC)C[C@H]12 |  | 0.69 | 11 |  |  |  | 
20 | CNC(=O)[C@@]12C[C@@H]1[C@@H](n1cnc3c(NCc4cccc(Cl)c4)nc(-n4cc(-c5ccc(Cl)s5)nn4)nc31)[C@H](O)[C@@H]2O |  | 9.02 |  | 94.7 | Non-toxic | 91 | inhibition in vivo at 1 µmol/kg (Mus musculus [11]): 70%
21 | CNC(=O)[C@@]12C[C@@H]1[C@@H](n1cnc3c(NC)nc(-n4cc(-c5ccc(F)c(F)c5)nn4)nc31)[C@H](O)[C@@H]2O |  | 1.06 | 39 | 75.2 | Non-toxic | 27 | 
22 | CNC(=O)[C@@]12C[C@@H]1[C@@H](n1cnc3c(NC)nc(-n4cc(-c5ccccn5)nn4)nc31)[C@H](O)[C@@H]2O | 29 | 1.84 | 26 | 60.9 | Non-toxic | 21.1 | 
23 | CNC(=O)[C@@]12C[C@@H]1[C@@H](n1cnc3c(NC)nc(-n4cc(-c5ccccc5)nn4)nc31)[C@H](O)[C@@H]2O |  | 0.96 | 35 | 77.4 | Non-toxic | 27.5 | 
24 | CNC(=O)[C@@]12C[C@@H]1[C@@H](n1cnc3c(NC)nc(-n4cc(-c5ccccc5Cl)nn4)nc31)[C@H](O)[C@@H]2O |  | 0.95 | 31 | 69.1 | Non-toxic | 7.9 | 
